Laboratory results taken from ChEMBL document CHEMBL1123722, “Comparative antitumor studies on platinum(II) and platinum(IV) complexes containing 1,2-diaminocyclohexane” (J Med Chem, 1987).

Legend:
L1210 = test: Antitumor activity against 10E6 L1210 ascites cells implanted ip in CDF1 mice was determined after a dose of 6-10 mg/kg; assay type: functional, organism-based; conditions: Mus musculus
In short: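 CDF1 mice implanted with 1 × 10⁶ L1210 ascites cells ip. Complexes were suspended in 0.9% NaCl with a drop of Tween 80 and given ip on day 1 after tumor inoculation. Groups were five treated mice and 10 leukemic controls. Mice were observed daily. Activity is % T/C: median survival time of treated ÷ untreated controls × 100.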

B16 = test: Antitumor activity against B16 tumor ascite cells implanted ip in BDF1 mice was determined at a dose of 1.6-2 mg/kg; assay type: functional, organism-based; conditions: Mus musculus

Which results are given for CISPLATIN?
T/C (L1210): 150%; T/C (B16): 167%
